This note sets out measurements from ChEMBL document CHEMBL1152208, “The discovery of biaryl carboxamides as novel small molecule agonists of the motilin receptor” (Bioorg Med Chem Lett, 2008).

The target of data set [1] is T1, Motilin receptor (Homo sapiens, UniProt O43193). In words: Agonist activity at human recombinant motilin receptor expressed in HEK293 cells by FLIPR assay. Type of data set: functional, cell-based. The gist of the method: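 HEK293 cells stably expressing human motilin receptor, seeded on poly-lysine plates 24 h before assay. Loaded with Fluo-4-AM (final) and 1 mM probenecid (final) in HEPES-buffered saline with 0.1% BSA for 1 h at 25 °C, washed, rested 20 min at 25 °C. Fluorescence change followed for 2 min after compound addition. Peak change over baseline was fitted with a 4-parameter logistic to give pEC50. Mean of at least three independent experiments (n = 2 for some).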
T1 sequence (O43193 whole entry): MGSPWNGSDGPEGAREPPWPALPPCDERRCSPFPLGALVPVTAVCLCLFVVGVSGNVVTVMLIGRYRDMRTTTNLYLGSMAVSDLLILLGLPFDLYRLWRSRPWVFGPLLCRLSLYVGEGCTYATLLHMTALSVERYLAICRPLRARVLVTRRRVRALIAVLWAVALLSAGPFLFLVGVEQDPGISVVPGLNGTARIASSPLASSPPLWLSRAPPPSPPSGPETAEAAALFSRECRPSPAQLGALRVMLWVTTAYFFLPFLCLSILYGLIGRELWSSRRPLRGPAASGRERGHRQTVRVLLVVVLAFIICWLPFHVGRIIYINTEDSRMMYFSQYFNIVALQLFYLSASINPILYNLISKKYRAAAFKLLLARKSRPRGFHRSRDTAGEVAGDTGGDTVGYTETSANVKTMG

Data set [2] concerns the target T2, Cytochrome P450 3A4 (Homo sapiens, UniProt P08684). The data set is described as follows: Inhibition of CYP3A4 using diethoxyfluorescein substrate. It counts as ADME.
Data set [3] concerns the target T2, Cytochrome P450 3A4. In words: Inhibition of CYP3A4 using phenyl-piperazinyl-methyl-benzyl-resofurin substrate. It counts as ADME.
In data set [4] the test system is Liver microsomes. In words: Intrinsic clearance in human liver microsome. Type of data set: ADME. A general note: Liver microsomes are a subcellular fraction often used to study metabolism.
Data set [5] deals with Liver microsomes. In words: Intrinsic clearance in rat liver microsome. It counts as ADME.
A short description of data set [6]: Aqueous solubility of the compound. It counts as physicochemical.
The target in data set [7] is T3, Cytochrome P450 1A2 (Homo sapiens, UniProt P05177).
T3 sequence (P05177 whole entry): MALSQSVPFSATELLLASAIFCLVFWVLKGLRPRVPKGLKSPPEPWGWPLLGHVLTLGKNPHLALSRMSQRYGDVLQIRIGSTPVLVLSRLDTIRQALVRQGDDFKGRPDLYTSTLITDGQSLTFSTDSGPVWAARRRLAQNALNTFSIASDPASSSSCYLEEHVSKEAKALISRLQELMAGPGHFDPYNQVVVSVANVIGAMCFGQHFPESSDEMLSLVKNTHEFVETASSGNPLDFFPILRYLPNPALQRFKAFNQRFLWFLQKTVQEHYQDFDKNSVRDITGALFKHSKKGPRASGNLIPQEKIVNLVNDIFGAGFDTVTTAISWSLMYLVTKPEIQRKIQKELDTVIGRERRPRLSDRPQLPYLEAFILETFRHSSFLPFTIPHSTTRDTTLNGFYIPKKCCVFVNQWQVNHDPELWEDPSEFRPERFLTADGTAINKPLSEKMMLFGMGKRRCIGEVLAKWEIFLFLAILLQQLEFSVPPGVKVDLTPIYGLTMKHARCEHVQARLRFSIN
In words: Inhibition of CYP1A2. Type of data set: ADME.

In data set [8] the target is Cytochrome P450 2C9 (Homo sapiens, UniProt P11712). The data set is described as follows: Inhibition of CYP2C9. Type of data set: ADME.
Sequence of Cytochrome P450 2C9 (P11712 whole entry): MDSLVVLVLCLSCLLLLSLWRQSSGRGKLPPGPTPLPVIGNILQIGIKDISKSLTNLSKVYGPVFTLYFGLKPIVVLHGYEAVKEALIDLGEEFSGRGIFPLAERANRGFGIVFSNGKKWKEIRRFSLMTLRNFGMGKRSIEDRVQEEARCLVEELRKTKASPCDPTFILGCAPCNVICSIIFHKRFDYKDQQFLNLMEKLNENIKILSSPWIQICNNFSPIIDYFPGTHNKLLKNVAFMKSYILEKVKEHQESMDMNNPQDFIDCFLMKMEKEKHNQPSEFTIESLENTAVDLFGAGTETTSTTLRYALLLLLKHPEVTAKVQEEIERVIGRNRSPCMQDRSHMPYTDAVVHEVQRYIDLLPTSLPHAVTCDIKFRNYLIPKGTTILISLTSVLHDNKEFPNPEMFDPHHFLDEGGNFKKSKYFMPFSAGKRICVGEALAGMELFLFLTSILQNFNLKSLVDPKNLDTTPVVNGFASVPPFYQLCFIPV
In data set [9] the target is Cytochrome P450 2C19 (Homo sapiens, UniProt P33261). The data set is described as follows: Inhibition of CYP2C19. It counts as ADME.
Sequence of Cytochrome P450 2C19 (P33261 whole entry): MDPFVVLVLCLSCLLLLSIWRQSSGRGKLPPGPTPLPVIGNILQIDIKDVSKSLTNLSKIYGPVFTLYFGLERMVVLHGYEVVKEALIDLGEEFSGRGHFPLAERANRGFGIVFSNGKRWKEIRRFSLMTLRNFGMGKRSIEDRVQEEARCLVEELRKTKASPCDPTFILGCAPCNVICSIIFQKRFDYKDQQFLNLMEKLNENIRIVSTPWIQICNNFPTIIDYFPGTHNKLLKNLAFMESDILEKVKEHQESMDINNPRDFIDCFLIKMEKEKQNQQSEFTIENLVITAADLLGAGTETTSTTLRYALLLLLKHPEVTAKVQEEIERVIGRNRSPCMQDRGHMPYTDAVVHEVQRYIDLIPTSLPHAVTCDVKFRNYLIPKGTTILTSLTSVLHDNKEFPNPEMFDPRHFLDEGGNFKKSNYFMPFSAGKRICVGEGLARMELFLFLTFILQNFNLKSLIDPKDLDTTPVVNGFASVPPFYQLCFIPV
Data set [10] deals with Cytochrome P450 2D6 (Homo sapiens, UniProt P10635). The data set is described as follows: Inhibition of CYP2D6. Type of data set: ADME.
Sequence of Cytochrome P450 2D6 (P10635 whole entry): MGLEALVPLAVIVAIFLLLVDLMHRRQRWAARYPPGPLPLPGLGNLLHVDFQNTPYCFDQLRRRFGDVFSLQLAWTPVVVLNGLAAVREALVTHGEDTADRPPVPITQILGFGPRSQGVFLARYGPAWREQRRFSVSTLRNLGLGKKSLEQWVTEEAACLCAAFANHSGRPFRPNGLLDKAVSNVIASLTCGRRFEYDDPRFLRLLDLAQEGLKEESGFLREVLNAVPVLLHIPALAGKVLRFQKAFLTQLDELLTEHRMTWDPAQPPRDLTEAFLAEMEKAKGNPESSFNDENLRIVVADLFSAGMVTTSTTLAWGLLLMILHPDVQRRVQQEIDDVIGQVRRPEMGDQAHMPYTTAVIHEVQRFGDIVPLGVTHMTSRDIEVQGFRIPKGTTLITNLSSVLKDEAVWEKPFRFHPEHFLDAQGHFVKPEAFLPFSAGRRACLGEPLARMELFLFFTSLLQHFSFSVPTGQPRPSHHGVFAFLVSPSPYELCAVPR
Data set [11] concerns the target Voltage-gated inwardly rectifying potassium channel KCNH2 (Homo sapiens, UniProt Q12809). The data set is described as follows: Inhibition of human ERG binding.
Data set [12] addresses Growth hormone secretagogue receptor type 1 (Homo sapiens, UniProt Q92847). The data set is described as follows: Inhibition of human Ghrelin receptor.
Data set [13] can be described thus: Distribution coefficient, log D at pH 7.4. Type of data set: physicochemical. The following applies: octanol/water.
The nature of data set [14]: Clearance in rat. Type of data set: ADME, organism-based. The following applies: in vivo.
A short description of data set [15]: Oral bioavailability in rat. Type of data set: ADME, organism-based. To be noted: in vivo.
The nature of data set [16]: Clearance in dog. The following applies: in vivo. Type of data set: ADME, organism-based, Canis lupus familiaris.
Data set [17] in a line: Oral bioavailability in dog. It counts as ADME, organism-based, Canis lupus familiaris. The following applies: in vivo.
Data set [18] concerns Stomach. In words: Potentiation of electrical field stimulation-induced contraction in New Zealand white rabbit gastric antrum at 10 uM. Type of data set: functional. To be noted: Oryctolagus cuniculus.
Data set [19] concerns Stomach. In words: Potentiation of electrical field stimulation-induced contraction in New Zealand white rabbit gastric antrum at 3 uM. It counts as functional. To be noted: Oryctolagus cuniculus.
Data set [20] has as its system Stomach. In words: Potentiation of electrical field stimulation-induced contraction in New Zealand white rabbit gastric antrum at 1 uM. It counts as functional. The following applies: Oryctolagus cuniculus.
The test system of data set [21] is Stomach. In words: Potentiation of electrical field stimulation-induced contraction in New Zealand white rabbit gastric antrum at 0.3 uM. To be noted: Oryctolagus cuniculus. Type of data set: functional.
The test system of data set [22] is Stomach. The data set is described as follows: Potentiation of electrical field stimulation-induced contraction in New Zealand white rabbit gastric antrum at 1.5 uM. To be noted: Oryctolagus cuniculus. Type of data set: functional.
Data set [23] addresses T1, Motilin receptor. In words: Agonist activity at human recombinant motilin receptor expressed in CHO cells by FLIPR assay. It counts as functional, cell-based.

Structures are written as SMILES. A value given as a limit tells only on which side of the number the result lay.

By EC50 is commonly meant the concentration that produces a half-maximal response. As usually defined, the IC50 is the concentration needed to halve the response being measured. The low end stands for greater potency, the high end for weaker potency. In general, solubility refers to how much of the substance goes into solution per volume. A low value points to little dissolved substance. The logD is the decadic logarithm of the distribution of all forms, ionised or not, between an organic phase and buffer at a given pH. A lower logD goes with lower lipophilicity. Usually clearance stands for the rate of elimination divided by the concentration. The bioavailability is dose-corrected exposure relative to a reference, in per cent. Usually Emax stands for the greatest response seen or fitted, relative to the assay's reference.

T2 sequence (P08684 whole entry): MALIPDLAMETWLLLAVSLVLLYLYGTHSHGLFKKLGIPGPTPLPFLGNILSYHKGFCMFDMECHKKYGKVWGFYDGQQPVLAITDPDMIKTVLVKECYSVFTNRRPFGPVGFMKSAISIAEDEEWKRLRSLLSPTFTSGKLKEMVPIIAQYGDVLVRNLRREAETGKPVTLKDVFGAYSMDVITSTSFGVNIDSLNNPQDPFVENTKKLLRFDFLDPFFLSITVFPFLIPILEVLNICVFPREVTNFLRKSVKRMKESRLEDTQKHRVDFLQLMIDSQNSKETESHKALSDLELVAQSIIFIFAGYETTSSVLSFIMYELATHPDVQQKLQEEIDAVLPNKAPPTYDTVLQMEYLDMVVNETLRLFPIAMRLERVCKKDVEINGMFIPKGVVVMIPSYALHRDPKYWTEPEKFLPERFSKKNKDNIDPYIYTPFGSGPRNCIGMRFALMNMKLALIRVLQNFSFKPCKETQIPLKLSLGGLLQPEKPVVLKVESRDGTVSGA
Sequence of Growth hormone secretagogue receptor type 1 (Q92847 whole entry): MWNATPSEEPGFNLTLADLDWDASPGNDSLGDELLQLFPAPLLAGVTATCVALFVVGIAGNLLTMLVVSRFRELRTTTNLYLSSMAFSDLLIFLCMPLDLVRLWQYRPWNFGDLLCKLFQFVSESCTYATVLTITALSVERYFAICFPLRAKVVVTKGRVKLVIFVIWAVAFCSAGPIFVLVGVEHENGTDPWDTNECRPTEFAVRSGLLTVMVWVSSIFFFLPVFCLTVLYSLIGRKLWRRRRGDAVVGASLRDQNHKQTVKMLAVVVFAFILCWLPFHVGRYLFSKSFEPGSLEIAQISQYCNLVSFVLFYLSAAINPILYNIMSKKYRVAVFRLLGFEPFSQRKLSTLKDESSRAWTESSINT
Sequence of Voltage-gated inwardly rectifying potassium channel KCNH2 (Q12809 whole entry): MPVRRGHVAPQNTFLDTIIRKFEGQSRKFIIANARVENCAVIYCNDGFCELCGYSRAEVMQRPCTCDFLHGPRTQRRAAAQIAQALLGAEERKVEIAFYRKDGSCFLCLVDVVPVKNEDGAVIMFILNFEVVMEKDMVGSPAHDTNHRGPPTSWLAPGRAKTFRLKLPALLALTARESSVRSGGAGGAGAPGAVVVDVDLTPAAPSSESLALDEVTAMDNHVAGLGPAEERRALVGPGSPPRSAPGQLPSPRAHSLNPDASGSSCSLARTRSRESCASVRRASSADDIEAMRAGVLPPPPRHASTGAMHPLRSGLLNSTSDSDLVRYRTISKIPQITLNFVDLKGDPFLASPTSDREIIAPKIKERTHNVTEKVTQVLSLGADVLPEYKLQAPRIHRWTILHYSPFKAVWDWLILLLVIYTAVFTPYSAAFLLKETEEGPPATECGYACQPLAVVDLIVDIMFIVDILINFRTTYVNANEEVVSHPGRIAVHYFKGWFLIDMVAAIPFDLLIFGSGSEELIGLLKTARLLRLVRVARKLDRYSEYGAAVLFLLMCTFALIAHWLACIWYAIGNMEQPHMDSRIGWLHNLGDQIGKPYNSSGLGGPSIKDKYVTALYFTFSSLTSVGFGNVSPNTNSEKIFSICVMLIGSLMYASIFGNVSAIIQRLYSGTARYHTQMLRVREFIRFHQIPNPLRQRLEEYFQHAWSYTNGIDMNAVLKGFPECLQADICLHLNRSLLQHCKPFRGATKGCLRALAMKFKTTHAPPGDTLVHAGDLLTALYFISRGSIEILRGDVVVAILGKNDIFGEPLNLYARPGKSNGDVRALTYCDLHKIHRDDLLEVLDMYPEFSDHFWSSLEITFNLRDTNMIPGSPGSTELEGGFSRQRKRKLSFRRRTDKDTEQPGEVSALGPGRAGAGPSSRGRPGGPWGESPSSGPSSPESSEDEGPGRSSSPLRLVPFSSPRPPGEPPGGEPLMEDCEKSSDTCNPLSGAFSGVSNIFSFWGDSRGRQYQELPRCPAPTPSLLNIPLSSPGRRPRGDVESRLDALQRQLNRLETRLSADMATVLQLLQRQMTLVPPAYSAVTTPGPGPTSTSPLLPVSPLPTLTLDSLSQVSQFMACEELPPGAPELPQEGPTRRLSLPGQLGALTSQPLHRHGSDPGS

For the compound `C[C@@H]1CN(Cc2ccc(-c3ccccc3CN(C)C(=O)COc3ccc(F)cc3)cc2)C[C@H](C)N1`, the EC50 in data set [1] was 0.0316 µM. Moreover, the IC50 in data set [2] was found to be 6 µM; in [3], 7.3 µM.
On to `C[C@@H]1CN(Cc2ccc(-c3ccccc3CN(C)C(=O)COc3ccccc3)cc2)C[C@H](C)N1`, for which, in data set [1], the EC50 is 0.0794 µM. Besides, the half-maximal inhibitory concentration (IC50) in data set [2] came to 7 µM; in [3], 24 µM. Further, the CL in data set [4] amounted to 4.9 mL/min/g; in data set [5], 9.5 mL/min/g.
In turn, `C[C@@H]1CN(Cc2ccc(-n3ccnc3C(=O)N3CCC(Nc4cccc(F)c4)CC3)cc2)C[C@H](C)N1.Cl` yielded a solubility in data set [6] not below 500 µg/mL.
For the compound `CCN(CCc1ccccc1)C(=O)c1ccccc1-c1ccc(CN2C[C@@H](C)N[C@@H](C)C2)cc1`, the 50% effective concentration (EC50) in [1] is 0.00794 µM. For the same compound, the IC50 in data set [2] was 0.9 µM; in data set [3], 1.5 µM. For the same compound, the CL in data set [4] amounted to 40 mL/min/g; in data set [5], 26 mL/min/g.
For `C[C@@H]1CN(Cc2ccc(-c3cccnc3C(=O)N3CCC(Cc4ccc(F)cc4)CC3)cc2)C[C@H](C)N1` the same measures were 0.01 µM, 13 µM, 5.6 µM, 16 mL/min/g and 16 mL/min/g.
For `C[C@@H]1CN(Cc2ccc(-c3ccccc3CN(C)C(=O)Cc3cccc(Cl)c3)cc2)C[C@H](C)N1` the same measures were 0.0794 µM, 1.4 µM, 1.5 µM, 20 mL/min/g and 17 mL/min/g.
For `C[C@@H]1CN(Cc2ccc(-c3ccccc3CN(C)C(=O)CS(=O)(=O)c3ccccc3)cc2)C[C@H](C)N1` the same measures were 0.01 µM, 3 µM, 8.9 µM, 6.8 mL/min/g and 4.3 mL/min/g.
Take `C[C@@H]1CN(Cc2ccc(-c3cccnc3C(=O)N3CCC(Nc4ccc(F)cc4)CC3)cc2)C[C@H](C)N1`: the EC50 is 0.02 µM in [1] and 0.1 µM in [12]. The IC50 in data set [2] was more than 100 µM; in [3] it was more than 100 µM; in [7], more than 100 µM; in [8] it was more than 100 µM; in data set [9] it was more than 100 µM; in data set [10], 15 µM. The compound also showed an IC50 in data set [11] of more than 31.6 µM. Moreover, the CL in data set [4] was determined as 2.6 mL/min/g; in data set [5] it was 2.8 mL/min/g. Further, the log distribution coefficient (logD) in [13] was 0.72. Further, the clearance came to 53 mL/min/kg in data set [14] and 19 mL/min/kg in [16]. Also, the bioavailability in [15] was found to be 13%; in data set [17] it was 58%. In addition, the Emax at 10 µM in data set [18] was 486%. The maximal effect (Emax) at 3 µM in data set [19] came out at 343%. In addition, the maximal effect (Emax) at 1 µM in data set [20] came to 299%. The maximum response (Emax) at 0.3 µM in data set [21] amounted to 168%.
On to `C[C@@H]1CN(Cc2ccc(-c3ccccc3C(=O)N3CCC(Cc4ccc(F)cc4)CC3)cc2)C[C@H](C)N1`, for which the EC50 in data set [1] was 0.01 µM. Besides, the IC50 was 0.6 µM in data set [2] and 0.5 µM in [3]. Moreover, the CL in [4] came out at 29 mL/min/g; in [5] it was 7 mL/min/g.
Regarding `C[C@@H]1CN(Cc2ccc(-c3ccccc3C(=O)N3CCC(Nc4ccccc4)CC3)cc2)C[C@H](C)N1`, the EC50 in data set [1] is 0.00501 µM. Besides, the IC50 in data set [2] turned out to be 12 µM; in data set [3], 17 µM. For the same compound, the CL in data set [4] was found to be 7 mL/min/g; in [5], 20 mL/min/g.
On to `C[C@@H]1CN(Cc2ccc(-c3ccccc3C(=O)N3CCC(C(=O)c4ccc(F)cc4)CC3)cc2)C[C@H](C)N1`, for which, in [1], the concentration giving a half-maximal response (EC50) is 0.0631 µM. Further, the IC50 in [2] turned out to be 4.8 µM; in data set [3], 3.6 µM.
As to `C[C@@H]1CN(Cc2ccc(-n3ccnc3C(=O)N3CCC(Nc4cccc(F)c4)CC3)cc2)C[C@H](C)N1`, the EC50 in [1] is 0.0158 µM; in [12], 0.501 µM. The IC50 in data set [2] is 58 µM; in data set [3], 46 µM; in [7], 74 µM; in data set [8], more than 100 µM; in [9], more than 100 µM; in data set [10], 29 µM. Besides, the CL was found to be 3.4 mL/min/g in [4] and 4.1 mL/min/g in [5]. In data set [13], this compound gave a pH-dependent lipophilicity (logD) of 0.82. Further, the clearance in data set [14] was 61 mL/min/kg. In data set [15], the bioavailability was 17%. The maximal effect (Emax) at 3 µM in data set [19] came out at 224%. Besides, in [21], the Emax at 0.3 µM was 73%. In addition, the Emax at 1.5 µM in data set [22] was determined as 302%.
For the compound `C[C@@H]1CN(Cc2ccc(-c3ccccc3C(=O)N3CCC(Nc4ccc(Cl)cc4)CC3)cc2)C[C@H](C)N1`, the EC50 in data set [1] is 0.0501 µM. For the same compound, the 50% inhibitory concentration (IC50) in [2] was determined as 5.2 µM; in [3] it was 3.5 µM. Moreover, the figures for the CL in data set [4] and in [5] were 8 mL/min/g and 33 mL/min/g, respectively.
Take `C[C@@H]1CN(Cc2ccc(-c3cccnc3C(=O)N3CCC(Nc4ccc(F)cc4)CC3)cc2)C[C@H](C)N1.Cl`: the solubility in [6] was not below 1000 µg/mL.
Regarding `COc1cccc(CCN(Cc2ccccc2-c2ccc(CN3C[C@@H](C)N[C@@H](C)C3)cc2)C(=O)NC2CCCCC2)c1`, the results for the EC50 in [1] and in data set [23] were 0.0501 µM and 0.01 µM, respectively. Moreover, the concentration for half-maximal inhibition (IC50) was 0.2 µM in data set [2] and 0.4 µM in [3]. The CL is more than 50 mL/min/g in data set [4] and 23 mL/min/g in data set [5].
With `Cc1cc(CC(=O)N(C)Cc2ccccc2-c2ccc(CN3C[C@@H](C)N[C@@H](C)C3)cc2)on1`, the concentration giving a half-maximal response (EC50) in data set [1] is 1 µM. The half-inhibitory concentration (IC50) in data set [2] was 40 µM; in data set [3], more than 100 µM. Further, the CL is 2.4 mL/min/g in [4] and 2.9 mL/min/g in data set [5].
In the case of `CC[C@H]1OC(=O)[C@H](C)[C@@H](O[C@H]2C[C@@](C)(OC)[C@@H](O)[C@H](C)O2)[C@H](C)[C@@H](O[C@@H]2O[C@H](C)C[C@H](N(C)C)[C@H]2O)[C@](C)(O)C[C@@H](C)C(=O)[C@H](C)[C@@H](O)[C@]1(C)O` [ERYTHROMYCIN], the Emax at 10 µM in [18] came out at 368%. Besides, the maximum response (Emax) at 3 µM in data set [19] was found to be 490%. Besides, in data set [20], the Emax at 1 µM was 189%. For the same compound, the maximal effect (Emax) at 0.3 µM in data set [21] amounted to 69%.
